What was measured:
[1] = Drug distribution in western atherogenic diet fed ApoE-/- mouse blood assessed as compound remaining at […], iv administered as bolus injection measured for 30 mins by gamma counter analysis; format: ADME, organism-based; details: in vivo, 0.5 h
Summary of the method: (§1)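 Diet-fed male ApoE-/- mice (39 ± 5 g, n = 4-6) under 2% isoflurane received radiotracer (~7.5 MBq, 100-200 µL) IV by tail-vein bolus over 30 s. After 30 min, blood was taken by cardiac puncture, then PBS/formalin perfusion and organ dissection. Uptake is decay-corrected %ID normalized to tissue mass (%ID/g).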

[2] = Drug distribution in western atherogenic diet fed ApoE-/- mouse brain at […], iv administered as bolus injection measured for 30 mins by gamma counter analysis; format: ADME, organism-based; details: in vivo, 0.5 h; summary of the method: as §1
[3] = Stability in western atherogenic diet fed ApoE-/- mouse plasma assessed as intact compound level at ~75 MBq, iv administered as bolus injection pretreated with 6-fluoro-N-(4-fluoro-3-methylphenyl)methyl)-5-(2-fluoroethoxy)-4-oxo-3,4-dihydroquinazoline-2-carboxamide followed by tracer addition and measured after 30 mins by gamma counter analysis; format: ADME, organism-based; details: read-out: Stability
Summary of the method: (§2)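 Blood was drawn by cardiac puncture into K₂EDTA tubes 30 min after IV radiotracer in diet-fed ApoE-/- mice. Optional IV pretreatment 15 min before: unlabelled analogue 2.5 mg/kg or WAY170523 7.5 mg/kg. Pooled protein-free plasma was spiked with standard and run on radio-HPLC (C18, ammonium formate/ACN). Fractions were collected each minute and gamma-counted to give the parent fraction.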

[4] = Drug distribution in western atherogenic diet fed ApoE-/- mouse blood assessed as compound remaining at 14 to 16 MBq, iv administered as bolus injection measured for 150 mins by gamma counter analysis; format: ADME, organism-based; details: in vivo, 2.5 h, dose 14-16 MBq
[5] = Drug distribution in western atherogenic diet fed ApoE-/- mouse myocardium assessed as myocardial retention at […], iv administered as bolus injection measured for 60 mins by PET analysis; format: ADME, organism-based; details: in vivo, 1 h
Summary of the method: (§3)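 A 10 min transmission scan preceded tail-vein IV bolus of radiotracer (~7.5 MBq, over 30 s) in diet-fed ApoE-/- mice. Dynamic whole-body PET ran for 60 min (4×15 s, 4×1 min, 11×5 min frames), corrected for attenuation and scatter, 3D-OSEM/MAP reconstruction. Volumetric organ ROIs gave %ID·cc⁻¹ time-activity curves; n = 2 per group.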

[6] = (§4) Drug distribution in western atherogenic diet fed ApoE-/- mouse aortic plaques at […], iv administered as bolus injection pretreated with 6-fluoro-N-(4-fluoro-3-methylphenyl)methyl)-5-(2-fluoroethoxy)-4-oxo-3,4-dihydroquinazoline-2-carboxamide for 15 mins followed by tracer addition and measured after 30 mins by Oil Red O staining based autoradiography; format: ADME, organism-based, Aorta; details: in vivo, 0.5 h
Summary of the method: (§5)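 Male ApoE-/- mice were fed a western atherogenic diet from 8 weeks of age for 13-16 weeks. Radiotracer (~7.5 MBq) was given IV by tail-vein bolus over 30 s. Blocking: unlabelled tracer analogue (2.5 mg/kg; DMA/propylene glycol/PEG400/water) or WAY170523 (7.5 mg/kg; DMSO/PEG400/water), both IV 15 min before. At 30 min, perfused aortae were exposed to a phosphor screen for 10 half-lives (%ID·mm⁻²), with ORO staining.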

[7] = Drug distribution in western atherogenic diet fed ApoE-/- mouse pancreas at […], iv administered as bolus injection measured for 30 mins by gamma counter analysis; format: ADME, organism-based; details: in vivo, 0.5 h; summary of the method: as §1
[8] = Drug distribution in western atherogenic diet fed ApoE-/- mouse kidney at […], iv administered as bolus injection measured for 60 mins by PET analysis; format: ADME, organism-based; details: in vivo, 1 h; summary of the method: as §3
[9] = as §4, with “plaques assessed as reduction in radioactivity” for “plaques”, “autoradiography relative to control” for “autoradiography”; format: ADME, organism-based, Aorta; set-up: scale not given: the % may be the effect or the level left; details: in vivo, 0.5 h; summary of the method: as §5
[10] = Tmax in western atherogenic diet fed ApoE-/- mouse blood at […], iv administered as bolus injection measured for 60 mins by PET analysis; format: ADME, organism-based; details: in vivo, 1 h; summary of the method: as §3
[11] = Drug distribution in western atherogenic diet fed ApoE-/- mouse fat tissue at […], iv administered as bolus injection measured for 30 mins by gamma counter analysis; format: ADME, organism-based, Adipose tissue; details: in vivo, 0.5 h; summary of the method: as §1
[12] = Drug distribution in western atherogenic diet fed ApoE-/- mouse liver at […], iv administered as bolus injection measured for 60 mins by PET analysis; format: ADME, organism-based; details: in vivo, 1 h; summary of the method: as §3
[13] = Stability in western atherogenic diet fed ApoE-/- mouse plasma assessed as intact compound level at ~75 MBq, iv administered as bolus injection pretreated with N-(2-(4-(N-benzyl-N-(2-(hydroxycarbamoyl)-4,6-dimethylphenyl)sulfamoyl)phenoxy)ethyl)benzofuran-2-carboxamide followed by tracer addition and measured after 30 mins by gamma counter analysis; format: ADME, organism-based; details: read-out: Stability; summary of the method: as §2
[14] = Drug distribution in western atherogenic diet fed ApoE-/- mouse aortic plaques at […], iv administered as bolus injection measured for 30 mins by Oil Red O staining based autoradiography; format: ADME, organism-based, Aorta; details: in vivo, 0.5 h; summary of the method: as §5
[15] = Stability in western atherogenic diet fed ApoE-/- mouse plasma assessed as intact compound level at ~75 MBq, iv administered as bolus injection and measured after 30 mins by gamma counter analysis; format: ADME, organism-based; details: read-out: Stability; summary of the method: as §2
[16] = Drug distribution in western atherogenic diet fed ApoE-/- mouse lung at […], iv administered as bolus injection measured for 30 mins by gamma counter analysis; format: ADME, organism-based; details: in vivo, 0.5 h; summary of the method: as §1
[17] = Drug distribution in western atherogenic diet fed ApoE-/- mouse muscle tissue at […], iv administered as bolus injection measured for 30 mins by gamma counter analysis; format: ADME, organism-based; details: in vivo, 0.5 h; summary of the method: as §1
[18] = Drug distribution in western atherogenic diet fed ApoE-/- mouse bone at […], iv administered as bolus injection measured for 30 mins by gamma counter analysis; format: ADME, organism-based, Bone element; details: in vivo, 0.5 h; summary of the method: as §1
[19] = Drug distribution in western atherogenic diet fed ApoE-/- mouse spleen at […], iv administered as bolus injection measured for 30 mins by gamma counter analysis; format: ADME, organism-based; details: in vivo, 0.5 h; summary of the method: as §1
[20] = Drug distribution in western atherogenic diet fed ApoE-/- mouse aortic plaques assessed as reduction in radioactivity at […], iv administered as bolus injection pretreated with N-(2-(4-(N-benzyl-N-(2-(hydroxycarbamoyl)-4,6-dimethylphenyl)sulfamoyl)phenoxy)ethyl)benzofuran-2-carboxamide for 15 mins followed by tracer addition and measured after 30 mins by Oil Red O staining based autoradiography relative to control; format: ADME, organism-based, Aorta; set-up: scale not given: the % may be the effect or the level left; details: in vivo, 0.5 h; summary of the method: as §5
[21] = Drug distribution in western atherogenic diet fed ApoE-/- mouse aortic plaques at […], iv administered as bolus injection pretreated with N-(2-(4-(N-benzyl-N-(2-(hydroxycarbamoyl)-4,6-dimethylphenyl)sulfamoyl)phenoxy)ethyl)benzofuran-2-carboxamide for 15 mins followed by tracer addition and measured after 30 mins by Oil Red O staining based autoradiography; format: ADME, organism-based, Aorta; details: in vivo, 0.5 h; summary of the method: as §5
[22] = Octanol/PBS distribution coefficient, logD of compound at pH 7.4 incubated for 10 mins under shaking condition by gamma counter analysis; format: physicochemical
Summary of the method: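 Radiotracer partitioning between 1-octanol and 1× PBS at pH 7.4. Mean ± standard error of two independent experiments, each in quadruplicate.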

[23] = Drug distribution in western atherogenic diet fed ApoE-/- mouse stomach at […], iv administered as bolus injection measured for 30 mins by gamma counter analysis; format: ADME, organism-based; details: in vivo, 0.5 h; summary of the method: as §1
[24] = Drug distribution in western atherogenic diet fed ApoE-/- mouse myocardium assessed as compound remaining at […], iv administered as bolus injection measured for 30 mins by gamma counter analysis; format: ADME, organism-based; details: in vivo, 0.5 h; summary of the method: as §1
[25] = Drug distribution in western atherogenic diet fed ApoE-/- mouse liver at […], iv administered as bolus injection measured for 30 mins by gamma counter analysis; format: ADME, organism-based; details: in vivo, 0.5 h; summary of the method: as §1
[26] = Drug excretion in western atherogenic diet fed ApoE-/- mouse urine at […], iv administered as bolus injection measured for 60 mins by PET analysis; format: ADME, organism-based; details: in vivo, 1 h; summary of the method: as §3
[27] = Stability of compound in 10% EtOH/saline assessed as compound degradation measured upto 75 mins by analytical radio-HPLC analysis; format: physicochemical; details: buffer, 1.25 h
Summary of the method: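 Radiotracer formulated in 10% EtOH/0.9% saline was held at room temperature up to 75 min. Samples were analysed by analytical radio-HPLC (C18, 0.1 M ammonium formate/ACN gradient, 1 mL·min⁻¹).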

Cc1cc(CNC(=O)c2nc3ccc(F)c(OCC[18F])c3c(=O)[nH]2)ccc1F
Drug uptake [1]: 3.28 % ID/g
Drug uptake [2]: ~ 2 % ID/g
remaining at 0.5 h [3]: 78%
Drug uptake [4]: Active
Drug uptake [5]: < 0.5 %ID/cc
Drug uptake [6]: 208.2 %ID.m^-2
Drug uptake [7]: 2.14 % ID/g
Drug uptake [8]: 4.42 %ID/cc
Activity [9]: 23%
Tmax [10]: 37.5 s
Drug uptake [11]: ~ 2 % ID/g
Drug uptake [12]: 6.43 %ID/cc
remaining at 0.5 h [13]: 87%
Drug uptake [14]: 270 %ID.m^-2
remaining at 0.5 h [15]: 78%
Drug uptake [16]: ~ 2 % ID/g
Drug uptake [17]: ~ 2 % ID/g
Drug uptake [18]: ~ 2 % ID/g
Drug uptake [19]: ~ 2 % ID/g
Activity [20]: 36%
Drug uptake [21]: 173.4 %ID.m^-2
logD at 10 min [22]: 3.09
Drug uptake [23]: ~ 2 % ID/g
Drug uptake [24]: ~ 1 % ID/g
Drug uptake [25]: 3.32 % ID/g
Drug excretion [26]: Active
Stability [27]: Stable

Reference: ChEMBL document CHEMBL5338774, “Quinazoline-2-Carboxamides as Selective PET Radiotracers for Matrix Metalloproteinase-13 Imaging in Atherosclerosis” (J Med Chem, 2023)
